# Source: ChEMBL document CHEMBL2169857, “Synthesis of a potent photoreactive acidic γ-secretase modulator for target identification in cells” (Bioorg Med Chem, 2012)
# Calls of active or inactive are those of the source. The calls are words filed in the database; no cut-off is given here.
# Target: Presenilin-1 (Homo sapiens) (UniProt P49768)
# Test: Binding affinity to gamma-secretase catalytic subunit of PS1 expressed in N2a-APP cells at 0.2 uM followed by irradiated with UV light by Western blot analysis
# Assay type: cell-based
# In short: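 N2a-ANPP cells stably overexpressing APP and all four γ-secretase subunits treated live with 0.2 μM biotinylated photoprobe or DMSO vehicle, irradiated with 350 nm UV; membranes prepared, labeled proteins affinity-purified on streptavidin beads, resolved by SDS gel and Western blotted with antibodies to the four γ-secretase subunits or APP.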
row,Activity,Compound
1,Active,COC(=O)CC1CCN(C(C#CCCCCNC(=O)CCCC[C@@H]2SC[C@@H]3NC(=O)N[C@@H]32)c2ccc(C3(C(F)(F)F)N=N3)cc2)C(c2ccc(C(F)(F)F)cc2)C1 (mixture of isomers)
2,Active,O=C(O)CC1CCN(C(C#CCCCCOC(=O)CCCC[C@@H]2SC[C@@H]3NC(=O)N[C@@H]32)c2ccc(C3(C(F)(F)F)N=N3)cc2)C(c2ccc(C(F)(F)F)cc2)C1 (mixture of isomers)

# Test system: not listed separately
# Test: Modulation of gamma-secretase expressed in CHO cells co-expressing wild type APP and PS1 assessed as inhibition of amyloid beta-42 production sandwich ELISA
# Assay type: cell-based
# In short: (§1)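 CHO cells stably overexpressing wild-type APP and PS1 incubated with compounds; Aβ42, Aβ40 and, for selected compounds, Aβ38 in cell-culture supernatants quantified by sandwich ELISA; IC50 derived for Aβ42.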
row,Compound,IC50 [nM]
1,O=C(O)CC1CCN(C(C#CCCCCOC(=O)CCCC[C@@H]2SC[C@@H]3NC(=O)N[C@@H]32)c2ccc(C(F)(F)F)cc2)C(c2ccc(C(F)(F)F)cc2)C1 (mixture of isomers),1000
2,O=C(O)CC1CCN(C(C#CCCCCO)c2ccc(C3(C(F)(F)F)N=N3)cc2)C(c2ccc(C(F)(F)F)cc2)C1 (racemic),2000
3,COc1cc(C(C#CC(C)C)N2CCC(CC(=O)O)CC2c2ccc(C(F)(F)F)cc2)ccc1-n1cnc(C)c1 (racemic),1000
4,O=C(O)CC1CCN(C(C#CCCCCNC(=O)CCCC[C@@H]2SC[C@@H]3NC(=O)N[C@@H]32)c2ccc(C3(C(F)(F)F)N=N3)cc2)C(c2ccc(C(F)(F)F)cc2)C1 (mixture of isomers),2200
5,CC(C)/C=C\[C@@H](c1ccc(Cl)cc1)N1CC[C@H](CC(=O)O)C[C@@H]1c1ccc(C(F)(F)F)cc1,616

# Results, then the compound that gave them:
row,IC50 [nM],Compound
1,300,CC(C)C#C[C@@H](c1ccc(Cl)cc1)N1CC[C@H](CC(=O)O)C[C@@H]1c1ccc(C(F)(F)F)cc1
2,190,CC(C)C#CC(c1ccc(C2(C(F)(F)F)N=N2)cc1)N1CCC(CC(=O)O)CC1c1ccc(C(F)(F)F)cc1 (racemic)
3,500,O=C(O)CC1CCN(C(C#CCCCCOC(=O)CCCC[C@@H]2SC[C@@H]3NC(=O)N[C@@H]32)c2ccc(C3(C(F)(F)F)N=N3)cc2)C(c2ccc(C(F)(F)F)cc2)C1 (mixture of isomers)
4,30,CC(C)/C=C\[C@H](c1ccc(Cl)cc1)N1CC[C@@H](CC(=O)O)C[C@H]1c1ccc(C(F)(F)F)cc1
5,350,CC(C)C#C[C@@H](c1ccc(C(F)(F)F)cc1)N1CC[C@H](CC(=O)O)C[C@@H]1c1ccc(C(F)(F)F)cc1
6,50,CC(C)C#C[C@H](c1ccc(C(F)(F)F)cc1)N1CC[C@@H](CC(=O)O)C[C@H]1c1ccc(C(F)(F)F)cc1
7,87,CC(C)C#C[C@H](c1ccc(Cl)cc1)N1CC[C@@H](CC(=O)O)C[C@H]1c1ccc(C(F)(F)F)cc1
8,68,CC(C)CC[C@H](c1ccc(Cl)cc1)N1CC[C@@H](CC(=O)O)C[C@H]1c1ccc(C(F)(F)F)cc1

# Test system: CHO
# Test: Modulation of gamma-secretase expressed in CHO cells co-expressing wild type APP and PS1 assessed as increase of amyloid beta-38 production sandwich ELISA
# Assay type: cell-based
# In short: as §1
row,Compound,Activity
1,CC(C)C#C[C@H](c1ccc(Cl)cc1)N1CC[C@@H](CC(=O)O)C[C@H]1c1ccc(C(F)(F)F)cc1,Active
